Measurements reported in ChEMBL document CHEMBL2146414, “Lignan derivatives from Krameria lappacea roots inhibit acute inflammation in vivo and pro-inflammatory mediators in vitro” (J Nat Prod, 2011).
Calls of active or inactive are those of the source. The rule behind the calls is not given here.

Tests used:
[1] = system: Mus musculus; test: Antiinflammatory activity in CD1 mouse ear dermatitis model assessed as inhibition of Croton oil-induced ear edema at 0.30 umol administered topically per cm'2 of ear measured after induction of dermatitis relative to untreated control; type: functional
How it was run: (§1)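 Male CD-1 mice (28–32 g), anesthetized with ketamine 145 mg/kg i.p.; right ear (about 1 cm2) given 80 μg croton oil in 15 μL acetone, with test substance co-applied in acetone; left ear left untreated. Controls received irritant only. 6 mm punches taken from both ears; edema = weight difference treated minus untreated; % inhibition vs controls. ID50 by graphic interpolation of log dose–effect curves; ANOVA with Dunnett's test.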

[2] = system: Mus musculus; test: Antiinflammatory activity in CD1 mouse ear dermatitis model assessed as inhibition of Croton oil-induced ear edema at 1 umol administered topically per cm'2 of ear measured after induction of dermatitis relative to untreated control; type: functional; how it was run: as §1
[3] = system: Mus musculus; test: Antiinflammatory activity in CD1 mouse ear dermatitis model assessed as inhibition of Croton oil-induced ear edema administered topically per cm'2 of ear measured after induction of dermatitis relative to untreated control; type: functional
[4] = Inhibition of NFkappaB activity transfected in HEK293 cells pretreated for 1 hr before 6 hrs of LPS challenge by luciferase reporter gene assay; details: Homo sapiens
[5] = biological target: T1, Peroxisome proliferator-activated receptor alpha (Homo sapiens) (UniProt Q07869); test: Activation of PPARalpha transfected in HEK293 cells at 10 uM after 18 hrs by firefly luciferase reporter gene-based luminescence assay; type: cell-based
T1 sequence (whole entry): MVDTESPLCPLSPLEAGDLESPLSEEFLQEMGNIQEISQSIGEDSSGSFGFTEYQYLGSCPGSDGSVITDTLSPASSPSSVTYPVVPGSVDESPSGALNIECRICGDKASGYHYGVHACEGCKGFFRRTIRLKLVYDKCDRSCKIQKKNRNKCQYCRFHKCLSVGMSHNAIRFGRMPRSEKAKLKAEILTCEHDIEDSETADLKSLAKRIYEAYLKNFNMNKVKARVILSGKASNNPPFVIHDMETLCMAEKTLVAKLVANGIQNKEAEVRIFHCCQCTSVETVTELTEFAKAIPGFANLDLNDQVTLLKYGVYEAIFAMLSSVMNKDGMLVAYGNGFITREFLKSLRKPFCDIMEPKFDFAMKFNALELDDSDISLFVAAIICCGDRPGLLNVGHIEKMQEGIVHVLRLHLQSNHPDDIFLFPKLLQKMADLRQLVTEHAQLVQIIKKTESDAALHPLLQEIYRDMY

[6] = biological target: T2, Prostaglandin G/H synthase 1 (Ovis aries, UniProt P05979); test: Inhibition of ram seminal vesicle COX1 assessed as PGE2 production by enzyme immunoassay
T2 sequence (P05979 whole entry): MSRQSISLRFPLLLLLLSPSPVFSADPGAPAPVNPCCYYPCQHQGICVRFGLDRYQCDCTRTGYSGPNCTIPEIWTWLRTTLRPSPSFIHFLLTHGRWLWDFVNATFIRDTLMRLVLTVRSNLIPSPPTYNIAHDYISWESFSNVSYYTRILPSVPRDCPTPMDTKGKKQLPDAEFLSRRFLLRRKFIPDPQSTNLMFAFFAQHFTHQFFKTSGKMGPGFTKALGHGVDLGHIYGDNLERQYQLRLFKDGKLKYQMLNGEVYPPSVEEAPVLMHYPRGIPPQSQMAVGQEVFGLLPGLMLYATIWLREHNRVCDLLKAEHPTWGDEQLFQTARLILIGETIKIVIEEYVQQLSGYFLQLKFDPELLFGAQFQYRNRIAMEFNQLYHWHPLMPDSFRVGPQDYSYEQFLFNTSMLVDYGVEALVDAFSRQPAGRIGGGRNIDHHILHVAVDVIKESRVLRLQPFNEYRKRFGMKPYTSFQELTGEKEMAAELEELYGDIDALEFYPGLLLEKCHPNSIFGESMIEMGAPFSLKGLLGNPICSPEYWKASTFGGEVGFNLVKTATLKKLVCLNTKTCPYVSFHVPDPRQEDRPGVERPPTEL
How it was run: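 Purified PGHS-1 from ram seminal vesicles; PGE2 product measured by competitive EIA; samples in ethanol. IC50 from at least three concentrations, duplicates, at least three independent experiments, by nonlinear regression.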

[7] = biological target: T3, Prostaglandin G/H synthase 2 (Ovis aries, UniProt P79208); test: Inhibition of sheep placental COX2 assessed as PGE2 production by enzyme immunoassay
T3 sequence (P79208 whole entry): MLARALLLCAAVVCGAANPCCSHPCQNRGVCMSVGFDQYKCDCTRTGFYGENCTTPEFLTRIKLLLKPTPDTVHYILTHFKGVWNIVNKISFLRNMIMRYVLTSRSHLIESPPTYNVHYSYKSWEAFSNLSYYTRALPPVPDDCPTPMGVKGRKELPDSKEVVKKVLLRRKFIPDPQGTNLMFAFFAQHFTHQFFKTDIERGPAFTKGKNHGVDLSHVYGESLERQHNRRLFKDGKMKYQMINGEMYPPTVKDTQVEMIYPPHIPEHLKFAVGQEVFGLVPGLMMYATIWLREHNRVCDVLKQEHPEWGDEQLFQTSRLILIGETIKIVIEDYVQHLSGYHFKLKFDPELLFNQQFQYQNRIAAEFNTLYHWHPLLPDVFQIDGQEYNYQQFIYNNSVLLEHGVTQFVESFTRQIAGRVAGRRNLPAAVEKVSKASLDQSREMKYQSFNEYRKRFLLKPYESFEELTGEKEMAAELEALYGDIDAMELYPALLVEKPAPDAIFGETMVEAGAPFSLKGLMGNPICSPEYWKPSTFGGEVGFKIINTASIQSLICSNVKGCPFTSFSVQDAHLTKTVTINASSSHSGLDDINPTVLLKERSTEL

[8] = biological target: T4, Prostaglandin E synthase (Homo sapiens, UniProt O14684); test: Inhibition of mPGES1 in IL-1beta treated human A549 cell microsomal membrane assessed as inhibition of PGE2 formation incubated for 15 mins before addition of PGH2 by RP-HPLC method; type: microsomes, Microsome
T4 sequence (O14684 whole entry): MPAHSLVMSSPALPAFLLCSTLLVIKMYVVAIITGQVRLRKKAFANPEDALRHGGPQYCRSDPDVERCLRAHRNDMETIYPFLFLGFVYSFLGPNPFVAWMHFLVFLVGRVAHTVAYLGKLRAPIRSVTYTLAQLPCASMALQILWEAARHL

[9] = system: Radical scavenging activity; test: Antioxidant activity assessed as DPPH free radical scavenging activity up to 100 uM after 30 mins by spectrophotometry; type: functional

SMILES | inhibition (INH) [1] [%] | inhibition (INH) [2] [%] | ID50 [3] [umol/cm2] | IC50 [4] [µM] | Activity [5] | IC50 [6] [µM] | IC50 [7] [µM] | IC50 [8] [µM] | Activity [9]
COc1ccc(-c2cc3cc(CCCO)ccc3o2)c(O)c1 | 50 | 67 | 0.36 | 5.9 | inactive | > 50 | > 50 | 42 | 
C/C=C/c1ccc2c(c1)[C@H](CO)[C@@H](c1ccc(O)cc1)O2 | 36 | 75 | 0.42 |  | inactive | > 50 | > 50 | 39.5 | inactive
C[C@@H]1[C@H](C)[C@@H](c2ccc(O)cc2)O[C@@H]1c1ccc(O)cc1 | 39 | 67 | 0.46 |  | inactive | > 50 | > 50 | > 50 | inactive
C/C=C/c1ccc2c(c1)[C@@H](C)[C@H](c1ccc(O)cc1)O2 | 45 | 81 |  | > 20 | inactive | > 50 | > 50 | 19.5 | inactive
C[C@@H]1[C@H](C)[C@@H](c2ccc(O)cc2)O[C@H]1c1ccc(O)cc1 | 52 | 72 | 0.36 | > 20 | inactive | > 50 | > 50 | > 50 | inactive
C/C=C/c1ccc2oc(-c3ccc(OC)cc3O)cc2c1 [RATANIAPHENOL I] | 33 | 64 | 0.57 | 14.7 | inactive | > 50 | > 50 | 13 | 
C/C=C/c1ccc2oc(-c3ccc(O)cc3)cc2c1 | 35 | 74 | 0.44 | 1.4 | inactive | 18.3 | 2 | 5.3 | inactive
COc1cc(O)ccc1-c1cc2cc(CCCO)ccc2o1 | 32 | 75 | 0.45 |  | inactive | > 50 | > 50 | > 50 | 
C/C=C/c1ccc2oc(-c3ccc(O)cc3OC)cc2c1 [RATANIAPHENOL III] | 35 | 70 | 0.48 | > 20 | inactive | 2.7 | 7.6 | 13.5 | 
C/C=C/c1ccc2oc(-c3ccc(O)cc3)c(C)c2c1 [RATANIAPHENOL II] | 41 | 75 | 0.4 |  | inactive | 3 | 1.7 | 11 | inactive
C/C=C/c1ccc2oc(-c3ccc(O)cc3O)cc2c1 | 29 | 64 | 0.6 |  | inactive | 3.8 | 7.1 | 7.4 | 
